Source: ChEMBL document CHEMBL1156246 (J Med Chem, 2009)
Activity calls are given as the source filed them. No cut-off for these calls is given here.

Experiments:
[1] = test system: Mus musculus; assay: Anticonvulsant activity in ip dosed albino mouse assessed as protection against subcutaneous metrazole-induced seizures; format: functional, organism-based
In short: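 Male albino Carworth Farms No. 1 mice, dosed intraperitoneally; subcutaneous metrazol seizure model run by previously reported methods under the NIH Anticonvulsant Screening Program; protection against seizures scored.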

[2] = biological target: Dihydropyrimidinase-related protein 2 (Mus musculus) (UniProt O08553); assay: Binding affinity to CRMP2 in ICR mouse brain […] at 5 uM by Western blot analysis in presence of rhodamine-containing 4-(3-azidopropylcarbamoyl)-2-(3,6-bis(dimethylamino)xanthylium-9-yl)benzoate; format: tissue-based
[3] = test system: Rattus norvegicus; assay: Anticonvulsant activity in po dosed Sprague-Dawley rat assessed as protection against subcutaneous metrazole-induced seizures; format: functional, organism-based
In short: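 Male albino Sprague-Dawley rats, oral dosing; subcutaneous metrazol seizure test by previously reported methods within the NIH Anticonvulsant Screening Program.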

[4] = test system: Rattus norvegicus; assay: Anticonvulsant activity against maximal electroshock-induced seizures in po dosed Sprague-Dawley rat assessed as time of peak effect; format: functional
[5] = Neurotoxicity in ip dosed albino mouse by rotarod test; format: toxicity, organism-based; conditions: in vivo
[6] = Neurotoxicity in po dosed Sprague-Dawley rat by rotarod test; format: toxicity, organism-based; conditions: in vivo
[7] = test system: Rattus norvegicus; assay: Anticonvulsant activity in po dosed Sprague-Dawley rat assessed as protection against maximal electroshock-induced seizures; format: functional
In short: (§1)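 Male rodents screened through the NIH Anticonvulsant Screening Program: albino Carworth Farms No. 1 mice given compound ip, albino Sprague-Dawley rats given compound po. Maximal electroshock test: tonic hindlimb seizures were induced by corneal electrical stimulation. ED50 is given in mg/kg.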

[8] = test system: Rattus norvegicus; assay: Neurotoxicity in po dosed Sprague-Dawley rat assessed as time of peak effect by rotarod test; format: toxicity, organism-based; conditions: in vivo
[9] = test system: Mus musculus; assay: Anticonvulsant activity in ip dosed albino mouse assessed as protection against maximal electroshock-induced seizures; format: functional; in short: as §1
[10] = test system: Mus musculus; assay: Anticonvulsant activity against maximal electroshock-induced seizures in ip dosed albino mouse assessed as time of peak effect; format: functional
[11] = test system: Mus musculus; assay: Anticonvulsant activity in ip dosed albino mouse assessed as protection against 6 Hz electric shock-induced seizures; format: functional
In short: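 6 Hz psychomotor seizure test in mice dosed ip, with stimulation at 32 mA.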

[12] = test system: Mus musculus; assay: Neurotoxicity in ip dosed albino mouse assessed as time of peak effect by rotarod test; format: toxicity, organism-based; conditions: in vivo
[13] = biological target: Dihydropyrimidinase-related protein 2 (Mus musculus) (UniProt O08553); assay: Binding affinity to CRMP2 in ICR mouse brain […] at 5 uM by in-gel tryptic digestion analysis in presence of rhodamine-containing 4-(3-azidopropylcarbamoyl)-2-(3,6-bis(dimethylamino)xanthylium-9-yl)benzoate; format: tissue-based
In short: (§2)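 Brain soluble fraction from male 2-month ICR mice was Dounce-homogenized in 50 mM HEPES pH 7.4 and spun at 1200 × g then 100,000 × g at 4 °C. The fraction was exchanged into HEPES pH 8.0 at 2.0 mg/mL, treated with agent (5 μM, 30 min, room temperature), then clicked to rhodamine-azide (50 μM) with TCEP 1 mM, TBTA 200 μM and CuSO4 1 mM for 1 h. After SDS-PAGE, the ~62 kDa band was trypsin-digested, iTRAQ-labelled and analysed by LC-MS/MS.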

[14] = biological target: Dihydropyrimidinase-related protein 2 (Mus musculus) (UniProt O08553); assay: Binding affinity to CRMP2 in ICR mouse brain […] at 5 uM by mass spectrometry in presence of rhodamine-containing 4-(3-azidopropylcarbamoyl)-2-(3,6-bis(dimethylamino)xanthylium-9-yl)benzoate; format: tissue-based; in short: as §2
[15] = test system: Mus musculus; assay: Anticonvulsant activity against 6 Hz electric shock-induced seizures in ip dosed albino mouse assessed as time of peak effect; format: functional
[16] = test system: Mus musculus; assay: Protective index, ratio of TD50 for ip dosed albino mouse to ED50 for protection against maximal electroshock-induced seizures in ip dosed albino mouse; format: functional
[17] = biological target: Dihydropyrimidinase-related protein 2 (Mus musculus) (UniProt O08553); assay: Binding affinity to CRMP2 in ICR mouse brain […] at 5 uM by Western blot analysis in presence of rhodamine-containing 4-(3,6,9,12-tetraoxapentadec-14-ynylcarbamoyl)-2-(3,6-bis(dimethylamino)xanthylium-9-yl)benzoate; format: tissue-based
In short: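 Soluble brain proteome from male 2-month ICR mice was Dounce-homogenized in 50 mM HEPES pH 7.4. It was spun at 1200 × g for 12 min, then at 100,000 × g for 1 h at 4 °C, and exchanged into pH 8.0 HEPES. Aliquots (2.0 mg/mL protein) got 5 μM agent for 30 min at RT. Click reaction used rhodamine-alkyne 50 μM, TCEP 1 mM, TBTA 200 μM, CuSO4 1 mM, 1 h RT. Read-out: SDS-PAGE, in-gel fluorescence (ex 555/em 580 nm).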

[18] = test system: Rattus norvegicus; assay: Toxicity in Sprague-Dawley rat assessed as occurrence of ataxia at 300 mg/kg, po; format: organism-based; parameters: dose 300 mg/kg, route oral; conditions: in vivo
[19] = test system: Rattus norvegicus; assay: Protective index, ratio of TD50 for po dosed Sprague-Dawley rat to ED50 for protection against maximal electroshock-induced seizures in po dosed Sprague-Dawley rat; format: functional

Compound: C#Cc1ccc(CNC(=O)[C@@H](COCCN=C=S)NC(C)=O)cc1
- Activity [1]: inactive
- Activity [2]: inactive
- Activity [3]: inactive

Compound: CC(=O)N[C@H](COCCN=C=S)C(=O)NCc1ccccc1
- Activity [1]: inactive
- Activity [3]: inactive
- Time [4]: 4 h
- TD50 [5]: 30 mg/kg
- TD50 [6]: > 30 mg/kg
- ED50 [7]: < 30 mg/kg
- Time [8]: 4 h
- ED50 [9]: > 300 mg/kg
- Time [10]: 0.5 h

Compound: CC(=O)N[C@@H](COCCN=[N+]=[N-])C(=O)NCc1ccccc1
- Activity [1]: inactive
- Activity [3]: inactive
- TD50 [5]: > 300 mg/kg
- ED50 [9]: > 300 mg/kg

Compound: C#CCOC[C@H](NC(C)=O)C(=O)NCc1ccccc1
- Activity [1]: inactive
- ED50 [11]: > 30 mg/kg
- Activity [3]: inactive
- TD50 [5]: > 300 mg/kg
- TD50 [6]: > 30 mg/kg
- ED50 [7]: 30 mg/kg
- ED50 [9]: > 300 mg/kg

Compound: C#Cc1ccc(CNC(=O)[C@@H](COC)NC(C)=O)cc1
- Activity [1]: inactive
- Activity [3]: inactive
- TD50 [5]: 10 mg/kg
- TD50 [6]: < 30 mg/kg
- Time [8]: 0.5 h
- ED50 [9]: 3 mg/kg
- Time [12]: 0.5 h
- Time [10]: 0.5 h

Compound: CCCC(CCC)C(=O)[O-].[Na+] [VALPROATE SODIUM]
- Activity [1]: inactive
- Activity [3]: inactive
- Time [4]: 0.5 h
- Time [8]: 0.5 h
- ED50 [9]: 270 mg/kg
- Time [12]: 0.25 h
- Time [10]: 0.25 h

Compound: C#CCOC[C@H](NC(C)=O)C(=O)NCc1ccc(N=C=S)cc1
- Activity [1]: inactive
- Activity [2]: Active
- Activity [3]: inactive
- Activity [13]: Active
- TD50 [5]: > 300 mg/kg
- ED50 [9]: > 300 mg/kg
- Activity [14]: Active

Compound: CCC1(c2ccccc2)C(=O)NC(=O)NC1=O [PHENOBARBITAL]
- Activity [1]: inactive
- Activity [3]: inactive
- Time [4]: 5 h
- ED50 [7]: 9.1 mg/kg
- Time [8]: 0.5 h
- ED50 [9]: 22 mg/kg
- Time [12]: 0.5 h
- Time [10]: 1 h

Compound: C#CCOC[C@@H](NC(C)=O)C(=O)NCc1ccc(N=C=S)cc1
- Time [15]: 0.5 h
- Activity [1]: inactive
- Activity [2]: Active
- Ratio TD50/ED50 [16]: 2.4
- ED50 [11]: 53 mg/kg
- Activity [3]: inactive
- Activity [13]: Active
- TD50 [5]: 110 mg/kg
- TD50 [6]: > 30 mg/kg
- ED50 [7]: > 30 mg/kg
- ED50 [9]: 45 mg/kg
- Activity [14]: Active
- Time [12]: 0.25 h
- Time [10]: 1 h

Compound: C#Cc1ccc(CNC(=O)[C@H](COC)NC(C)=O)cc1
- Activity [1]: inactive
- Activity [3]: inactive
- TD50 [5]: 300 mg/kg
- ED50 [9]: > 300 mg/kg
- Time [12]: 0.5 h
- Time [10]: 0.5 h

Compound: CC(=O)N[C@@H](COCCN=C=S)C(=O)NCc1ccccc1
- Activity [1]: inactive
- Activity [3]: inactive
- Time [4]: 4 h
- TD50 [5]: 30 mg/kg
- ED50 [7]: < 30 mg/kg
- ED50 [9]: > 300 mg/kg
- Time [12]: 0.5 h
- Time [10]: 0.5 h

Compound: COC[C@@H](NC(C)=O)C(=O)NCc1ccccc1 [LACOSAMIDE]
- Activity [1]: inactive
- ED50 [11]: 10 mg/kg
- Activity [3]: inactive
- Time [4]: 0.5 h
- TD50 [6]: > 250 mg/kg
- ED50 [7]: 4.2 mg/kg
- Time [8]: 0.5 h
- Time [12]: 0.25 h
- Time [10]: 0.5 h

Compound: CC(=O)N[C@@H](COCCN=[N+]=[N-])C(=O)NCc1ccc(N=C=S)cc1
- Activity [1]: inactive
- Activity [3]: inactive
- TD50 [5]: 300 mg/kg
- ED50 [9]: 100 mg/kg
- Activity [17]: Active
- Time [10]: 0.25 h

Compound: CC(=O)N[C@H](COCCN=[N+]=[N-])C(=O)NCc1ccc(N=C=S)cc1
- Activity [1]: inactive
- Activity [3]: inactive
- TD50 [5]: 100 mg/kg
- ED50 [9]: 100 mg/kg
- Time [12]: 0.5 h
- Activity [17]: Active
- Time [10]: 4 h

Compound: C#Cc1ccc(CNC(=O)[C@H](COCCN=C=S)NC(C)=O)cc1
- Activity [1]: inactive
- Activity [2]: inactive
- Activity [3]: inactive

Compound: O=C1NC(=O)C(c2ccccc2)(c2ccccc2)N1 [PHENYTOIN]
- Activity [1]: inactive
- Activity [3]: inactive
- Time [4]: 4 h
- ED50 [7]: > 30 mg/kg
- Activity [18]: Non-toxic
- Time [12]: 2 h
- Time [10]: 2 h

Compound: CC(=O)N[C@H](COCCN=[N+]=[N-])C(=O)NCc1ccccc1
- Time [15]: 0.5 h
- Activity [1]: inactive
- ED50 [11]: 44 mg/kg
- Activity [3]: inactive
- Time [4]: 0.25 h
- TD50 [5]: 100 mg/kg
- TD50 [6]: > 30 mg/kg
- ED50 [7]: > 40 mg/kg
- ED50 [9]: 100 mg/kg
- Time [12]: 4 h
- Time [10]: 4 h

Compound: CC(=O)N[C@H](CO)C(=O)NCc1ccc(N=C=S)cc1
- Activity [1]: inactive
- Ratio TD50/ED50 [16]: 2
- Activity [3]: inactive
- Time [4]: 4 h
- TD50 [5]: 47 mg/kg
- TD50 [6]: > 250 mg/kg
- ED50 [7]: 4.2 mg/kg
- ED50 [9]: 24 mg/kg
- Time [12]: 0.25 h
- Ratio TD50/ED50 [19]: >59
- Time [10]: 0.5 h

Compound: C#CCOC[C@@H](NC(C)=O)C(=O)NCc1ccccc1
- Time [15]: 0.5 h
- Activity [1]: inactive
- Ratio TD50/ED50 [16]: 3.7
- ED50 [11]: 29 mg/kg
- Activity [3]: inactive
- Time [4]: 0.5 h
- TD50 [5]: 59 mg/kg
- TD50 [6]: > 500 mg/kg
- ED50 [7]: 7.9 mg/kg
- ED50 [9]: 16 mg/kg
- Time [12]: 0.25 h
- Ratio TD50/ED50 [19]: >63
- Time [10]: 0.25 h

Compound: CC(=O)N[C@@H](CO)C(=O)NCc1ccc(N=C=S)cc1
- Activity [1]: inactive
- Activity [3]: inactive
- TD50 [5]: 30 mg/kg
- TD50 [6]: > 30 mg/kg
- ED50 [7]: 180 mg/kg
- ED50 [9]: 100 mg/kg
